Source: ChEMBL document CHEMBL1131626 (J Med Chem, 1998)

Assays:
[1] = target: T1, Progesterone receptor (Homo sapiens) (UniProt P06401); test: Efficacy for progesterone receptor relative to progesterone
T1 sequence (whole entry): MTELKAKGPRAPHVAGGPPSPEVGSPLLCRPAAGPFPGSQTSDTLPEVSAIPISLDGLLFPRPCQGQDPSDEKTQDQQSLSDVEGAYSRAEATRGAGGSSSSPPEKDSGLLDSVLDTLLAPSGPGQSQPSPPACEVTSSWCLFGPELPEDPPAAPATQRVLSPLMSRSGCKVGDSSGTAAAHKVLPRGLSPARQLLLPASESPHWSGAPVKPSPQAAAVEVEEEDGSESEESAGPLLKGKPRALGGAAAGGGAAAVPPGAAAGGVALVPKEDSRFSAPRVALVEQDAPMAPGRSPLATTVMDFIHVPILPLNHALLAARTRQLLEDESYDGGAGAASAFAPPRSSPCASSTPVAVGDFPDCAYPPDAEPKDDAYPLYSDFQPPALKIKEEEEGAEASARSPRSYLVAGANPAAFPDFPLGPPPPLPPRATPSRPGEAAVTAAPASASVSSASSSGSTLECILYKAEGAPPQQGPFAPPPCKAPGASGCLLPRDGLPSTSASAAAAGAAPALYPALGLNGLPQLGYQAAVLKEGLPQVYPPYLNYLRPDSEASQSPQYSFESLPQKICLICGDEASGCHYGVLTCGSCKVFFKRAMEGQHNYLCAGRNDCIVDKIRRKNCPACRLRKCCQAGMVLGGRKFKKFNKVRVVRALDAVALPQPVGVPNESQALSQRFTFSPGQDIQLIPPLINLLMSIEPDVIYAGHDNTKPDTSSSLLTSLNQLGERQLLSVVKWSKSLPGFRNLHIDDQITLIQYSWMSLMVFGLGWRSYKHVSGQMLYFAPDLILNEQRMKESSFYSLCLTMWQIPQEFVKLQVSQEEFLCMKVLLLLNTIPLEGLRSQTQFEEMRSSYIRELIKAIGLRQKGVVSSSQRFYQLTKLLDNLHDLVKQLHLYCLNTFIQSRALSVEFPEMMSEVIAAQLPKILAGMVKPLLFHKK

[2] = target: T2, Progesterone receptor (Rattus norvegicus) (UniProt Q63449); test: Fold induction as increase in BrdU labeling index over estrone treatment alone in lobular-aveolar rat mammary buds by progestin treatment at 3 mg/kg; format: functional, organism-based; design: dose 3 mg/kg
T2 sequence (whole entry): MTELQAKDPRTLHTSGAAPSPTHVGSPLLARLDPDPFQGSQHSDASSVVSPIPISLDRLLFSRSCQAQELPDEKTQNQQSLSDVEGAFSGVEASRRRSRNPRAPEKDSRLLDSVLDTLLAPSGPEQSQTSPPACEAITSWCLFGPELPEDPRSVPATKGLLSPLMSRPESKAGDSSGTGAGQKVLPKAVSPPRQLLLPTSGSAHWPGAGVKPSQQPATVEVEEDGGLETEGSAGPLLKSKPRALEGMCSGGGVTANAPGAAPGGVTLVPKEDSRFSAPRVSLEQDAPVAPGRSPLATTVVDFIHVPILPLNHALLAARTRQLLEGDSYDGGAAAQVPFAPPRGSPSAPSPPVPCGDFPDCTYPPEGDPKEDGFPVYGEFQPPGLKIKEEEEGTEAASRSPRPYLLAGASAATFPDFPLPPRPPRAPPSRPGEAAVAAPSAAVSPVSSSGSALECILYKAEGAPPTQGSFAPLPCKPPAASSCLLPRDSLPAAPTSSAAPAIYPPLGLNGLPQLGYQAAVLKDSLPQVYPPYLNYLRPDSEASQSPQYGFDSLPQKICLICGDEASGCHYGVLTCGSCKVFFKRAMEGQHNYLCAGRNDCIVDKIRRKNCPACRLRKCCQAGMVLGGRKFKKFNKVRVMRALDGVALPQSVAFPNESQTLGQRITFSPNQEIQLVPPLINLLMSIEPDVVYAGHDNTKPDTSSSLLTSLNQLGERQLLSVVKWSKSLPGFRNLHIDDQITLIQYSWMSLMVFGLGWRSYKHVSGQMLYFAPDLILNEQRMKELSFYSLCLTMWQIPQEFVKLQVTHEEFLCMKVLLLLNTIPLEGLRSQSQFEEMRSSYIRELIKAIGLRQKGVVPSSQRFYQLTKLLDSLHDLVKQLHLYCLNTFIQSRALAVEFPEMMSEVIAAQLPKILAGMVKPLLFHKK
In short: (§1)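 Ovariectomized Sprague-Dawley rats, 4-5 weeks old, groups of 4-5, given estrone 10 µg sc plus oral compound in corn oil (0.5 mL) for 3 days. On day 4, BrdU 200 mg/kg ip; mammary glands taken 3 h later. Frozen sections stained with anti-BrdU/FITC. Labeling index = labeled/lobular area, averaged over 12 fields per gland, as fold over estrone alone.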

[3] = target: T3, Progesterone receptor (Homo sapiens, UniProt P06401); test: Effective concentration for half-maximal activation of human progesterone receptor expressed in CV-1 cells; format: cell-based
T3 sequence (P06401 whole entry): T1 sequence (whole entry)

[4] = target: T3, Progesterone receptor; test: Binding affinity for baculovirus-expressed human progesterone receptor isoform A
[5] = target: T4, Progesterone receptor (Mus musculus) (UniProt Q00175); test: Effect on pregnancy in mice as number pregnant/mated at 3 mg/mouse dose with simultaneous 0.5 mg RU-486 dose; out of 10; format: functional
T4 sequence (whole entry): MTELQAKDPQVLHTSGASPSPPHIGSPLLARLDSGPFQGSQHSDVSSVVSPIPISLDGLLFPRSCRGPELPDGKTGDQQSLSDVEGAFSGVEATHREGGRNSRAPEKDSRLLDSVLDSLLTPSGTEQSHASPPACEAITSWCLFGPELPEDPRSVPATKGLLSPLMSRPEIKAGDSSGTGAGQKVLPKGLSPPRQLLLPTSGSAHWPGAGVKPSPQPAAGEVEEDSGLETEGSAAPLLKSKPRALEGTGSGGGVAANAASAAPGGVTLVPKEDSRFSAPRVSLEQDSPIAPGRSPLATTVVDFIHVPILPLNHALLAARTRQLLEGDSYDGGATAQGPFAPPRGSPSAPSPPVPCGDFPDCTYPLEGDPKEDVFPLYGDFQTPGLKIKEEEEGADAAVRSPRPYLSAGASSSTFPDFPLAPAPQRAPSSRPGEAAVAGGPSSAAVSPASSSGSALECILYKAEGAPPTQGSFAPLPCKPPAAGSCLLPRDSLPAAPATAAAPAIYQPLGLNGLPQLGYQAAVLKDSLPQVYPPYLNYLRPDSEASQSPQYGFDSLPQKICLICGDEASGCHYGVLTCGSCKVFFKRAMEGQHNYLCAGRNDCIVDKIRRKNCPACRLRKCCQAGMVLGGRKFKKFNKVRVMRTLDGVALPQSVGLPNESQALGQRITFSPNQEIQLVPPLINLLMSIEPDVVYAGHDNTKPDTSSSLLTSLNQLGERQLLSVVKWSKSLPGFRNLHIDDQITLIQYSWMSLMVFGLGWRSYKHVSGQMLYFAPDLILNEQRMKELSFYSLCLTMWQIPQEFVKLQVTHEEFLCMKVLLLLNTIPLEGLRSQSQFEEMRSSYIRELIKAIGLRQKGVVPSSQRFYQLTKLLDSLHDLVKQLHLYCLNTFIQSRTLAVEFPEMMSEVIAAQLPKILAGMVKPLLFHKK
In short: (§2)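 Mature virgin ICR mice, 10-12 weeks old, mated overnight; vaginal plug marks day 1. Oral RU486 0.5 mg (~15 mg/kg), alone or with test compound (mg/mouse), on days 2-4. Compounds in ethanol diluted with corn oil, 0.1 mL. Oil controls. Necropsy on day 8 to count corpora lutea and implantation sites and to score pregnancy. Student t-test.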

[6] = target: T4, Progesterone receptor (Mus musculus); test: Effect on pregnancy in mice as percent pregnant at 1 mg/mouse dose with simultaneous 0.5 mg RU-486 dose; format: functional; in short: as §2
[7] = target: T4, Progesterone receptor (Mus musculus); test: Effect on pregnancy in mice as corpora lutea at 3 mg/mouse dose with simultaneous 0.5 mg RU-486 dose; format: functional, organism-based; in short: as §2
[8] = target: T4, Progesterone receptor (Mus musculus); test: Effect on pregnancy in mice as corpora lutea at 1 mg/mouse dose with simultaneous 0.5 mg RU-486 dose; format: functional, organism-based; in short: as §2
[9] = target: T4, Progesterone receptor (Mus musculus); test: Effect on pregnancy in mice as implantation at 3 mg/mouse dose with simultaneous 0.5 mg RU-486 dose; format: functional; in short: as §2
[10] = target: T4, Progesterone receptor (Mus musculus); test: Effect on pregnancy in mice as implantation at 1 mg/mouse dose with simultaneous 0.5 mg RU-486 dose; format: functional; in short: as §2
[11] = target: T4, Progesterone receptor (Mus musculus); test: Effect on pregnancy in mice as percent pregnant at 3 mg/mouse dose with simultaneous 0.5 mg RU-486 dose; format: functional; in short: as §2
[12] = target: T4, Progesterone receptor (Mus musculus); test: Effect on pregnancy in mice as number pregnant/mated at 1 mg/mouse dose with simultaneous 0.5 mg RU-486 dose; out of 10; format: functional; in short: as §2
[13] = target: T5, Glucocorticoid receptor (Homo sapiens, UniProt P04150); test: Binding affinity for baculovirus-expressed human glucocorticoid receptor
T5 sequence (P04150 whole entry): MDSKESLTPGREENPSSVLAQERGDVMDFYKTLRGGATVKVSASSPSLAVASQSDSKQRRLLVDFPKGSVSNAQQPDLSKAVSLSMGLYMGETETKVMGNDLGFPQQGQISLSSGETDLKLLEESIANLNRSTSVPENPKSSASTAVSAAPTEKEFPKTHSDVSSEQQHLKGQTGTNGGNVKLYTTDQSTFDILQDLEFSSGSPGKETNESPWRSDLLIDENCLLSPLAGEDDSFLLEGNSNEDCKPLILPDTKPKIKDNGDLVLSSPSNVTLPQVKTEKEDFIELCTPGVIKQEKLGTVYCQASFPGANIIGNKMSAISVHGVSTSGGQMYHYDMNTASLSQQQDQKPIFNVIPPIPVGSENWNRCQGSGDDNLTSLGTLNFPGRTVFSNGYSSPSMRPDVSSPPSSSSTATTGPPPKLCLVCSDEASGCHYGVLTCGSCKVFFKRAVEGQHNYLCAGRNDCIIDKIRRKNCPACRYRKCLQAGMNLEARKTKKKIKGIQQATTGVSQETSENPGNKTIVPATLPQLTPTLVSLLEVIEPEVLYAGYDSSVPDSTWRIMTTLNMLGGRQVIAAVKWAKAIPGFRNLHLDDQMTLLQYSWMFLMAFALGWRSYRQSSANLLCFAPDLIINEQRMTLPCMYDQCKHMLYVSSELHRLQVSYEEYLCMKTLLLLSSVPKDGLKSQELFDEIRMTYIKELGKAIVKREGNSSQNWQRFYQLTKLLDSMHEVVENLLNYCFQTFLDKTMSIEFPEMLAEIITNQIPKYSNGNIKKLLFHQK

[14] = target: T2, Progesterone receptor (Rattus norvegicus); test: Fold induction as increase in BrdU labeling index over estrone treatment alone in lobular-aveolar rat mammary buds by progestin treatment; format: functional; in short: as §1

CC1=CC(C)(C)Nc2ccc3c(c21)C(c1cccc(Cl)c1)Oc1ccc(F)cc1-3 (racemic) [listing 1 of 2 here] showed an Efficacy [1] of 117.
With CC1=CC(C)(C)Nc2ccc3c(c21)C(c1ccc(Cl)c(C)c1)Oc1ccc(F)cc1-3 (single isomer, unassigned; (-)) [listing 1 of 2 here] the Efficacy [1] was 99 and the Fold induction [2] was 2.5.
CC1=CC(C)(C)Nc2ccc3c(c21)C(c1ccc(Cl)c(C)c1)Oc1ccc(F)cc1-3 (single isomer, unassigned; (-)) [listing 2 of 2 here] showed an EC50 [3] of 2.4 nM and a Ki [4] of 0.4 nM.
CC1=CC(C)(C)Nc2ccc3c(c21)C(c1ccc(Cl)c(C)c1)Oc1ccc(F)cc1-3 (stereo in doubt) [listing 1 of 2 here] showed an EC50 [3] of 147 nM and a Ki [4] of 60 nM.
CC#C[C@]1(O)CC[C@H]2[C@@H]3CCC4=CC(=O)CCC4=C3[C@@H](c3ccc(N(C)C)cc3)C[C@@]21C.CC1=CC(C)(C)Nc2ccc3c(c21)C(c1ccc(Cl)c(C)c1)Oc1ccc(F)cc1-3 was tested, and the No. pregnant/mated [5] was 5, the Pregnant [6] was 30% and the Corpora lutea [7] was 13.8. For the same molecule, the Corpora lutea [8] was 13, the Implants [9] was 6.6 and the Implants [10] was 2.2. The Pregnant [11] was 50% and the No. pregnant/mated [12] was 3.
CC1=CC(C)(C)Nc2ccc3c(c21)C(c1cccc(Cl)c1)Oc1ccc(Cl)cc1-3 (racemic) gave an Efficacy [1] of 95 and a Ki [13] of 6.3 nM.
For CC1=CC(C)(C)Nc2ccc3c(c21)C(c1ccc(Cl)c(C)c1)Oc1ccc(Cl)cc1-3 (racemic), the Efficacy [1] was 73 and the Ki [13] was 14 nM.
CC1=CC(C)(C)Nc2ccc3c(c21)C(c1cccc(Cl)c1)Oc1ccc(F)cc1-3 (single isomer, unassigned; (-)) [listing 1 of 2 here] was tested, and the Efficacy [1] was 125 and the Fold induction [2] was 3.6.
For CC1=CC(C)(C)Nc2ccc3c(c21)C(c1cccc(Cl)c1)Oc1ccc(F)cc1-3 (single isomer, unassigned; (-)) [listing 2 of 2 here], the EC50 [3] was 1.3 nM and the Ki [4] was 0.1 nM.
CC1=CC(C)(C)Nc2ccc3c(c21)C(c1ccc(Cl)c(C)c1)Oc1ccc(F)cc1-3 (stereo in doubt) [listing 2 of 2 here] gave an Efficacy [1] of 43.
CC1=CC(C)(C)Nc2ccc3c(c21)C(c1cccc(Cl)c1)Oc1ccc(F)cc1-3 (racemic) [listing 2 of 2 here] showed a Ki [13] of 133 nM.
With CC1=CC(C)(C)Nc2ccc3c(c21)C(c1cccc(Cl)c1)Oc1ccc(F)cc1-3 (single isomer, unassigned; (+)) [listing 1 of 2 here] the EC50 [3] was 135 nM and the Ki [4] was 30 nM.
CC1=CC(C)(C)Nc2ccc3c(c21)C(c1cccc(Cl)c1)Oc1ccc(F)cc1-3 (single isomer, unassigned; (+)) [listing 2 of 2 here] showed an Efficacy [1] of 83.
Molecule C[C@]12CC[C@@H]3c4ccc(O)cc4CC[C@H]3[C@@H]1CCC2=O has a Fold induction [2] of 24 and a Fold induction [14] of 1.
CC1=CC(C)(C)Nc2ccc3c(c21)C(c1ccc(Cl)c(C)c1)Oc1ccc(F)cc1-3 (racemic) [listing 1 of 2 here] was tested, and the Ki [13] was 210 nM.
CC1=CC(C)(C)Nc2ccc3c(c21)C(c1ccc(Cl)c(C)c1)Oc1ccc(F)cc1-3 (racemic) [listing 2 of 2 here] gave an Efficacy [1] of 97.
